From ChEMBL document CHEMBL1136581, “Synthesis of dopamine transporter selective 3-[2-(diarylmethoxyethylidene)]-8-alkylaryl-8-azabicyclo[3.2.1]octanes” (Bioorg Med Chem Lett, 2003)

Legend:
[1] = target: Sodium-dependent serotonin transporter (Rattus norvegicus, UniProt P31652); test: Binding affinity at serotonin transporter from rat caudate-putamen tissue by [3H]WIN-35428 displacement.; type: tissue-based
Outline: (§1)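 Compounds were tested as oxalate salts. Ki values are the mean ± SEM of three experiments, each run in triplicate.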

[2] = target: Monoamine transporters; serotonin & dopamine (Rattus norvegicus) (UniProt P31652+P23977); test: Binding affinity towards serotonin transporter compared to dopamine transporter.; type: protein assay
Sequence of Monoamine transporters; serotonin & dopamine (Rattus norvegicus) (P23977 whole entry, looked up): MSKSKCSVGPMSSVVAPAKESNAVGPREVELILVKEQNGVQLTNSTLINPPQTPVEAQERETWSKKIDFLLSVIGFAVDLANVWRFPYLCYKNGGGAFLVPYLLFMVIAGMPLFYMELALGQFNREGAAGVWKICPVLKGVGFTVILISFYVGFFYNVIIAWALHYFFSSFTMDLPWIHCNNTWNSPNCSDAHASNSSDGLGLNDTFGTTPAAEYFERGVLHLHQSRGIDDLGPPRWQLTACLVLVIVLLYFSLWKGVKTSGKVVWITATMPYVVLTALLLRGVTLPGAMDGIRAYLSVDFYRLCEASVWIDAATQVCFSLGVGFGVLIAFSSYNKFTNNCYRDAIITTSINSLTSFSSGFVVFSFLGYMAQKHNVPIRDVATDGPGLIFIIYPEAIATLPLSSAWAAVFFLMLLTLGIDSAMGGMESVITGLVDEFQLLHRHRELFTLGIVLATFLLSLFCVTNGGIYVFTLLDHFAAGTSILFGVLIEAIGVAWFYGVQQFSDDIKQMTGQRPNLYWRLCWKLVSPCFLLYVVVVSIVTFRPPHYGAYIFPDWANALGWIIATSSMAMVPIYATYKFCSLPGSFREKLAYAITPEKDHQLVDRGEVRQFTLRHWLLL
Sequence of Monoamine transporters; serotonin & dopamine (Rattus norvegicus) (P31652 whole entry, looked up): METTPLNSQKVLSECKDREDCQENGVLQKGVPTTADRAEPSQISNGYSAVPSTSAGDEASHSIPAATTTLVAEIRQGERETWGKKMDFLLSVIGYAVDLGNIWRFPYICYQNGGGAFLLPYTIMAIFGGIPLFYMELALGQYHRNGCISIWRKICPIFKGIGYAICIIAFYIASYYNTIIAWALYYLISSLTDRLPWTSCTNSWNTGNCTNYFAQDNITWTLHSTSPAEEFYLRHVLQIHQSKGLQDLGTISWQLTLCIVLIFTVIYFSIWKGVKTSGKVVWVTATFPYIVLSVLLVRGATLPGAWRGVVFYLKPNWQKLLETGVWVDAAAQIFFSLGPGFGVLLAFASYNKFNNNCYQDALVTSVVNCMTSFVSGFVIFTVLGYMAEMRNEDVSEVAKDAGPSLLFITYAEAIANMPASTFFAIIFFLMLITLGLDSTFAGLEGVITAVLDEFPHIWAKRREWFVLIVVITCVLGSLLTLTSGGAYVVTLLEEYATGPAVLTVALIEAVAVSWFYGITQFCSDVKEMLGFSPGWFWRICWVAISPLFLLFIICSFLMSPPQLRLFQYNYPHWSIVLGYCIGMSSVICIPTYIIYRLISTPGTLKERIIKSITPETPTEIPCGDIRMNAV

[3] = target: Sodium-dependent dopamine transporter (Rattus norvegicus, UniProt P23977); test: Binding affinity at dopamine transporter from rat caudate-putamen tissue by [3H]WIN-35428 displacement.; outline: as §1
Sequence of Sodium-dependent dopamine transporter (P23977 whole entry): as the sequence (P23977 whole entry, looked up) above

Sequence of Sodium-dependent serotonin transporter (P31652 whole entry): as the sequence (P31652 whole entry, looked up) above

SMILES | Ki [1] [nM] | Ratio [2] | Ki [3] [nM]
Fc1ccc(C(OCC=C2CC3CCC(C2)N3Cc2ccccc2)c2ccc(F)cc2)cc1 | 2220 | 281 | 
c1ccc(CN2C3CCC2CC(CCOC(c2ccccc2)c2ccccc2)C3)cc1 (configuration not stated) | 4780 | 48 | 
Oc1ccc(CN2C3CCC2CC(CCOC(c2ccc(F)cc2)c2ccc(F)cc2)C3)cc1 (configuration not stated) | 809 | 27 | 30
CN1[C@@H]2CC[C@H]1C[C@@H](CCOC(c1ccccc1)c1ccccc1)C2 | 14100 | 243 | 58
Fc1ccc(C(OCC[C@H]2C[C@H]3CC[C@@H](C2)N3CCCc2ccccc2)c2ccc(F)cc2)cc1 | 175 |  | 7.4
Clc1ccc(C(OCCC2CC3CCC(C2)N3CCCc2ccccc2)c2ccc(Cl)cc2)cc1 (configuration not stated) | 177 | 4 | 50
c1ccc(CCCN2[C@@H]3CC[C@H]2C[C@@H](CCOC(c2ccccc2)c2ccccc2)C3)cc1 | 750 | 42 | 18
C(COC(c1ccccc1)c1ccccc1)=C1CC2CCC(C1)N2Cc1ccccc1 | 5420 | 113 | 48
Clc1ccc(C(OCCC2CC3CCC(C2)N3Cc2ccccc2)c2ccccc2)cc1 (configuration not stated) | 1940 | 24 | 82
Clc1ccc(C(OCCC2CC3CCC(C2)N3CCCc2ccccc2)c2ccccc2)cc1 (configuration not stated) | 374 | 12 | 30
CN1C2CCC1CC(CCOC(c1ccc(F)cc1)c1ccc(F)cc1)C2 (configuration not stated) | 2470 | 80 | 31
Oc1cccc(CN2C3CCC2CC(CCOC(c2ccc(F)cc2)c2ccc(F)cc2)C3)c1 (configuration not stated) | 651 | 33 | 20
Fc1ccc(C(OCCC2CC3CCC(C2)N3Cc2ccccc2)c2ccc(F)cc2)cc1 (configuration not stated) | 1430 | 251 | 5.7
CN1C2CCC1CC(CCOC(c1ccccc1)c1ccc(Cl)cc1)C2 (configuration not stated) | 3430 | 71 | 
CN1C2CCC1CC(CCOC(c1ccc(Cl)cc1)c1ccc(Cl)cc1)C2 (configuration not stated) | 1160 | 64 | 18
Fc1ccc(C(OCC=C2CC3CCC(C2)N3CCCc2ccccc2)c2ccc(F)cc2)cc1 | 562 | 152 | 3.7
Clc1ccc(C(OCCC2CC3CCC(C2)N3Cc2ccccc2)c2ccc(Cl)cc2)cc1 (configuration not stated) | 822 | 9 | 91
